# Assay outcomes from PubChem.
# This is a sample that favours compounds with a hit; in the whole collection about 2.4% have one here.
# Scp1 inh = inhibitors of human Scp-1 phosphatase; Q9GZU7; Recombinant Scp1, phosphopeptide, malachite green phosphate absorbance; inhibition, % at 20 µM; 340,000 compounds, 0.88% hits; AID 493091;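 active means inhibition above about 50% at 20 µM, limit read from the data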
#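 Material – SCP-1 phosphatase catalytic domain, residues 76-261 · Buffer or medium – Acidic Tris acetate buffer with magnesium and detergent · Also added – Phospho 17-mer peptide substrate · Compound – single 20 µM dose, 1% DMSO · Times – 45 min room-temperature reaction, 5 min colour, 30 min stabiliser · Technique – Phosphate-binding colour reagent, absorbance read at 630 nm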
# LMPTP block = LMPTP (human) inhibition. 360,000 compounds, 0.22% hits. inhibition, % at 20 µM. P24666. recombinant LMPTP-A, OMFP fluorogenic substrate, fluorescence intensity. AID 651560;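 active means compounds that cut the enzyme signal by at least half of the control window in the single-dose screen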
# Target sequence (P24666 whole entry, looked up): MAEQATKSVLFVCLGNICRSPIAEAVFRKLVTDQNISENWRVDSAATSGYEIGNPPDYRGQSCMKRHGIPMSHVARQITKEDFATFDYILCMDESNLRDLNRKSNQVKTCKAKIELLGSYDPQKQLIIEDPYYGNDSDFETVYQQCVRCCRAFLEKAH
#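 Test system: LMPTP-A, protein tyrosine phosphatase of low molecular weight; Input: 0.625 nM enzyme; Incubation: 50 min dark incubation at room temperature; Signal: endpoint fluorescence intensity from OMFP dephosphorylation; Read-out basis: % inhibition versus control wells.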
# STEP block = blocks human striatal-enriched tyrosine phosphatase. 360,000 compounds, 0.25% hits. inhibition, % at 20 µM. recombinant STEP, OMFP fluorogenic substrate, fluorescence. P54829;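 active means inhibition at 20 µM, scaled per plate between control wells, above about 37%, limit read from the data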
#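 System: STEP (striatal-enriched tyrosine phosphatase) enzyme, cell-free; medium: Bis-Tris pH 6.0 buffer with DTT, detergent; dosing: 20 µM, 1% DMSO; times: reaction 20 min, ambient temperature; detection: fluorescence, 480/540 nm; read-out basis: normalized % inhibition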
# DNMT1 block = blocks human DNA methyltransferase DNMT1; inhibition (reported as % activation of signal), % at 10 µM; 360,000 compounds, 0.83% hits; P26358; DNMT1 molecular beacon, Hinp1I cleavage, fluorescence; in the data active means inhibition above about 50%
# NadD block = inhibitors of Staphylococcus aureus NadD | purified NadD enzyme, colorimetric absorbance read-out | inhibition, % at 20 µM | 360,000 compounds, 0.78% hits | AID 602399; in the data active means inhibition above about 26%
# SUMO1-SIM PPI = alters human SUMO1 binding to SIM partners; P63165; SUMO1 binding to a labelled peptide, TR-FRET, 1 h; inhibition, % at 20 µM; 360,000 compounds, 0.33% hits; AID 602429; in the data active means inhibition above about 37%
# Target sequence (P63165 whole entry, looked up): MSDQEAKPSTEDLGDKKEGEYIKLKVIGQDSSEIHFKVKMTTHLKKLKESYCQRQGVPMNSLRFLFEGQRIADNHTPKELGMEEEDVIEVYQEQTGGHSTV
# Hits are given with their value; - = inactive; . = no result shown; + = active, no number.
SMILES,Scp1 inh,LMPTP block,STEP block,DNMT1 block,NadD block,SUMO1-SIM PPI
Cc1cc(N2CCN(S(=O)(=O)c3ccc(Cl)c(Cl)c3)CC2)c2ccccc2n1,-,54.6,-,-,-,-
CC[n+]1c(/C=C/C=C/N(C(C)=O)c2ccccc2)sc2cc(OC)ccc21,61.5,.,.,.,.,.
CC(C)CCNC(=O)C1C2C=CC3(CN(Cc4ccccc4Cl)C(=O)C13)O2 (centres undefined),-,-,-,-,-,-
CC[n+]1c(/C=C(\C)OC)sc2ccccc21,-,-,-,-,-,-
CCC(C(=O)NC1CCCC1)N(Cc1ccc2c(c1)OCO2)C(=O)c1snc(C(N)=O)c1N (centres undefined),-,-,-,-,-,-
C/C=C/COC(=O)c1[nH]c2c(c1C)C(=O)CC(c1ccco1)C2 (centres undefined),52,61,-,-,-,-
C/C(=N\N=C(N)N)c1cccc(Cl)c1,-,-,-,-,-,-
O=[N+]([O-])c1ccc(C(O)CN2CCN(c3ccccc3)CC2)cc1 (centres undefined),-,-,-,-,-,-
Cc1ccc2oc(-c3ccc(NC(=O)c4ccncc4)cc3O)nc2c1,-,-,-,-,-,-
CN(C)c1ccc(/C=N/N=C2/NC(=O)/C(=C/c3ccc([N+](=O)[O-])cc3)S2)cc1,-,-,-,66.1,50.2,-
Cc1cc2oc(=O)cc(Cn3ncc(Cl)c(Cl)c3=O)c2cc1Cl,-,-,-,-,26.9,-
Cc1cc(N/N=C/c2ccccc2O)c2ccccc2n1,-,51,-,-,-,-
COc1ccccc1C(NC(C)=O)c1cc(Cl)c2cccnc2c1O (centres undefined),-,-,-,-,-,-
O=C1NC[C@H](Cc2ccccc2)N(C[C@H]2CCCN2C[C@H](Cc2ccccc2)N2C[C@H](Cc3ccc(O)cc3)N(CCc3ccccc3)C(=O)C2=O)C1=O,-,-,-,-,-,-
Cc1ccc(NC(=O)c2cc(-c3ccccc3)nn2-c2ccccc2)cc1,-,-,-,-,-,-
CC(C)C(=O)NNS(=O)(=O)c1ccccc1,-,-,-,-,-,44
COc1ccc(-c2noc(-c3ccc(Br)o3)n2)cc1OC,-,-,-,-,-,-
Cc1ccc(O)c(-c2cc(C(=O)Nc3cccnc3)[nH]n2)c1,-,-,-,-,-,-
CC(Nc1nc(-c2ccc(F)cc2)cs1)c1nc2cc(C(F)(F)F)ccc2n1CCOCCO (centres undefined),-,-,-,-,-,-
O=C(NCCc1ccc(F)cc1)Nc1ccccc1,-,-,-,-,-,-
CCN(CC)S(=O)(=O)c1ccc2oc(C(=O)NC(C)C)c(C)c2c1,-,-,-,-,-,-
O=C(/C=C/c1cccs1)Nc1nccs1,-,-,-,-,-,-
COc1ccc(OC)c(Nc2nc(-c3sc(N)nc3C)cs2)c1,-,-,-,-,32,-
CCN1CCCC1CNC(=O)c1cn(C)c2ccc(S(=O)(=O)N3CCCCCC3)cc2c1=O (centres undefined),-,-,-,-,-,-
O=C(O)CC(C(=O)O)N1C(=O)/C(=C/c2ccc(-c3nc4ccccc4s3)o2)SC1=S (centres undefined),80.2,-,62.7,107.0,-,87.4
SMILES,Scp1 inh,LMPTP block,STEP block,DNMT1 block,NadD block,SUMO1-SIM PPI
COc1ccc(N(CC(=O)Nc2ccc(F)cc2)S(=O)(=O)c2ccccc2[N+](=O)[O-])c(OC)c1,-,-,-,-,-,-
Cc1ccc(C(C)C)c(OCc2ccc(C(=O)N/N=C/c3ccc(O)c(O)c3)cc2)c1,-,-,-,-,34,-
NC(=O)c1ccc2c(=O)n3c(-c4cc(Cl)c(N)c(Cl)c4)csc3nc2c1,-,-,-,-,-,56
COc1ccc(S(N)(=O)=O)cc1C(=O)NCCCN1CCN(c2ccc(C)cc2)CC1,-,-,-,-,-,-
COc1ccc(NC(=O)c2sc3ncnc(N4CCN(c5ccccn5)CC4)c3c2C)cc1Cl,-,-,-,-,-,-
CSc1nc(C)cc(-n2cc(F)c(=O)[nH]c2=O)n1,-,-,-,-,-,-
